Compound activity deposited in PubChem by several laboratories.
RAM network inh: blocks the yeast RAM network; S. cerevisiae dse1pr::URA3 reporter, 5-FOA growth OD615, 2 d; analog-sensitive cbk1-as2 kinase mutant strain; AID 868; inhibition, % at 50 µM; actives 1.8% (n = 190,000);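 active means inhibition above a set limit, 3 SD over mean compound inhibition, cut at about 8.4% in these data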;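 further: 0% = DMSO-only wells with no growth and 100% = 10 µM 1-NA-PP1 full growth; inhibition rescues growth on 5-FOA so higher OD means more RAM inhibition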
NPY1 pot ag: potentiates or activates human NPY-Y1 receptor. actives 0.37% (n = 220,000). NPY-Y1 expressing cells, potentiator/agonist activation. activation, % at 3.6 µM. P25929; in the data active means activation above about 33%, passing the limit was not always enough;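 further: cells stimulated with NPY at EC10 then isoproterenol at EC100; 0% = low agonist plus stimulus and 100% = saturating agonist plus stimulus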
Target sequence (P25929 whole entry, looked up): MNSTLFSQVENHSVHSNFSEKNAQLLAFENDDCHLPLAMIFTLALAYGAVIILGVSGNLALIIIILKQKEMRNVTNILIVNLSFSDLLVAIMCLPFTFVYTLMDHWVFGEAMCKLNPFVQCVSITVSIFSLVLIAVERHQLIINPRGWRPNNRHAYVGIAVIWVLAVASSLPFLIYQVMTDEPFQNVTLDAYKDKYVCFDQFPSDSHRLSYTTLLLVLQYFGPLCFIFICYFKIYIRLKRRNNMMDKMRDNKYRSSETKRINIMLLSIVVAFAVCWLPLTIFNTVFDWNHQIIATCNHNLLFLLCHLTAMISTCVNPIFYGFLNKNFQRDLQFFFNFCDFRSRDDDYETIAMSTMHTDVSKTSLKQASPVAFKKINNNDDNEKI
NPY-Y2 antag: blocks the human neuropeptide Y Y2 receptor | NPY-Y2 expressing cells, antagonist mode | inhibition, % at 2.7 µM | actives 0.99% (n = 140,000) | P49146; in the data active means inhibition above about 17%;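 further: 0% = vehicle with agonist challenge and 100% = reference antagonist with challenge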
NPY-Y1 antag: NPY-Y1 (human) receptor antagonism; P25929; HEK293-CNG Y1 cells, membrane potential fluorescence; NPY at EC95, then isoproterenol; inhibition, % at 3.6 µM; actives 1% (n = 200,000); AID 1040;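 active means inhibition above the campaign mean inhibition of all tested compounds plus 3 SD, cut at about 20% in these data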;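 further: 0% = DMSO wells given NPY plus isoproterenol and 100% = isoproterenol alone without NPY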
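Test system – HEK293 Y1/CNG channel cell line · Also added – NPY agonist 25 nM, then isoproterenol 1 µM plus Ro 20-1724 25 µM · Compound dosing – one concentration, 3.6 µM, in 0.4% DMSO · Schedule – compound incubation 1 h at room temperature, readout 45 min post-stimulation · Technique – fluorescence, membrane potential probe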
Insulin prom inh: TRM-6 insulin promoter activity inhibition; inhibition, % at 2 µM; AID 1273; actives 0.9% (n = 130,000); TRM-6 cells, insulin promoter-eGFP reporter, imaging; reporter expression induced with tamoxifen;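 active means inhibition above the mean plus 3 SD, with well images judged a real hit on visual review, cut at about 60% in these data, passing the limit was not always enough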
NPY2 pot ag: human NPY-Y2 potentiation or agonism, primary screen; activation, % at 3.6 µM; cells expressing NPY-Y2, potentiator/agonist read-out; P49146; actives 0.45% (n = 220,000); in the data active means activation above about 27%;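 further: cells stimulated with NPY near EC25 plus isoproterenol at EC100; 0% = vehicle plus submaximal agonist and 100% = vehicle plus saturating agonist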
RAM efflux-def: RAM network inhibition, efflux-deficient strain. shares compounds with RAM network inh. S. cerevisiae efflux-deficient reporter strain, 5-FOA growth OD615, 2 days. max inhibition, %. 1,200 tested, under 10 active. AID 1305; call rule not given here;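 further: plate controls were vehicle for no effect and reference inhibitor for full effect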
Active calls of the source: *; . = no result given. Rows were chosen to be rich in hits. Some 3.8% of all compounds tested hit in one or more screens of this group.

SMILES	RAM network inh	NPY1 pot ag	NPY-Y2 antag	NPY-Y1 antag	Insulin prom inh	NPY2 pot ag	RAM efflux-def
CSC(=O)NC(=O)NC(=O)c1ccc([N+](=O)[O-])cc1	.	13	.	.	.	0	.
NC(=O)c1cnn(-c2cc(Oc3ccccc3)ncn2)c1N	1	33	.	1	.	6	.
C/C(=N\O)C1CCCCC1	.	1	.	.	.	12	.
Cc1ccc(C)c(-n2nnnc2SCC(=O)NNC(=O)c2ccco2)c1	1	-26	.	3	-5	-6	.
CCCNC(=O)C1CCN(S(=O)(=O)c2cccs2)CC1	0	21	.	0	67	10	.
Cc1ccc(N2CCN(C(=O)c3ccccc3NC(=O)/C=C\C(=O)O)CC2)cc1	-1	22	1	0	.	8	.
COc1ccccc1C/C(N)=N/OC(=O)COc1cccc2ccccc12	1	-43	10	16	.	-26	.
COc1ccc(-c2ccc(SCC(=O)NCc3ccc4c(c3)OCO4)nn2)cc1OC	12*	8	.	1	-183	-4	6
CCOc1cc(/C=N/n2cnnc2)ccc1OC(=O)c1cccc([N+](=O)[O-])c1	3	5	-1	-5	-15	14	.
COC(=O)CSc1ccc(S(=O)(=O)N2CCOCC2)cc1[N+](=O)[O-]	1	-3	5	-3	.	7	.
Cc1ccc(C)c(NC(=O)c2sc(Cl)nc2-c2ccccc2)c1	15*	4	2	8	-52	-20	1
CCCCSc1nc(SCC(=O)NCc2ccco2)c2c3c(sc2n1)COC(C)(CC)C3 (stereo not given)	14*	-3	9	3	-8	7	7
O=C(CSc1ccc2c(c1)OCCO2)Nc1cccc(S(=O)(=O)N2CCCCC2)c1	-2	3	5	4	.	2	.
CCCCc1ccc(N=N/C(C(=O)Nc2ccccc2OC)=C(/C)O)cc1	20*	-7	-1	0	.	-6	8
O=C(CCOc1ccccc1)Nc1cccc(S(=O)(=O)Nc2ccccc2Cl)c1	18*	19	2	-2	-8	-8	2
Cc1ccc(/C=C/C(=O)Nc2ccc(Oc3ccccc3)cc2)o1	13*	7	4	-3	45	-4	4
CCC(C)(C)NC(=O)C(c1cccnc1)N(C(=O)c1csnn1)c1ccccc1 (stereo not given)	2	-17	.	2	-33	-3	.
O=C(CSc1ncn[nH]1)N1N=C2/C(=C/c3ccccc3)CCCC2C1c1ccccc1 (stereo not given)	2	16	3	-7	.	2	.
COCCN(C(=O)Cn1nnc2ccccc21)C(C(=O)NC1CCCC1)c1ccc(OC)cc1OC (stereo not given)	3	-6	7	12	19	-9	.
COC(=O)C/C=C/[C@@H](C)[C@@H](/C=N/OC[C@@H](C)[C@H](OCc1ccccc1)C(C)C)NS(=O)(=O)c1ccc(C)cc1	13*	-10	1	0	-50	-6	5
COc1ccc(CN2C(=O)c3ccccc3C(/C=N\OCc3ccc(C)cc3)C2=O)cc1 (stereo not given)	14*	5	1	1	-4	6	4
CC1CCCCN1C(=O)COc1ccc(F)cc1 (stereo not given)	-1	0	.	2	11	16	.
O=C(CCC1CCCC1)Nc1ccccc1-c1ccccc1	1	-5	6	-4	-20	-11	.
C/C(=N\OC(=O)c1ccc(Cl)cc1)c1sc(-c2ccccc2)nc1C	12*	-1	2	2	-15	2	4
CCCCCOP(=O)(OCCCCC)C1(NS(=O)(=O)c2ccccc2)C=CC(=O)c2ccccc21 (stereo not given)	12*	62	7	-1	-61	24	1
SMILES	RAM network inh	NPY1 pot ag	NPY-Y2 antag	NPY-Y1 antag	Insulin prom inh	NPY2 pot ag	RAM efflux-def
O=C(Nc1cccc(C(F)(F)F)c1)C1CCCCC1	22*	16	5	18	.	-11	0
COc1ccc(-c2nnc(SCc3ccccc3F)o2)cc1OC	6	-35	9	15	19	-10	.
O=C(CNC(=O)c1ccco1)N/N=C/c1cccs1	.	4	.	.	.	-3	.
CC(C)Cn1c(N)c(-c2nc(C(C)C)c(C(=O)c3ccccc3F)s2)c(=O)n(C)c1=O	12*	-2	.	-4	.	7	2
C=CCN(CC=C)S(=O)(=O)c1ccc(NC(=S)NC(=O)Cc2ccc(OC)cc2)cc1	19*	-10	15	17	.	-12	4
CCCCCCOC(=O)C(C#N)c1nc2ccccc2nc1N1CCCCC1 (stereo not given)	24*	2	-1	-1	-14	12	9
O=C(O)C1CC=CCC1C(=O)Nc1cccc(F)c1 (stereo not given)	1	2	3	-1	-56	-9	.
O=C(/C=C/c1ccc2c(c1)OCO2)NCCSCc1c(Cl)cccc1Cl	15*	-16	16	10	-7	-7	2
NS(=O)(=O)c1ccc(NC(=O)COc2ncnc3c2cnn3-c2ccccc2)cc1	2	13	.	-4	-59	-10	.
N#Cc1c(C(F)(F)F)cc(C2CC2)nc1N1CCCC1	14*	-7	3	7	-76	-4	2
COc1cccc(/C=C/C(=O)OCC(=O)Nc2ccccc2Sc2ccccc2)c1	24*	-63	14	14	-7	-26	6
CCOC(=O)c1cccc(NC(=O)CSc2nnc(COc3ccccc3)n2CC)c1	14*	-11	1	7	.	-8	3
CC(=O)N(Cc1cccs1)Cc1cc2cc(C)c(C)cc2nc1Cl	0	-15	.	-2	-86	-21	.
C/C=C(\C)C(=O)OC1c2c(ccc3ccc(=O)oc23)OC(C)(C)C1OC(C)=O (stereo not given)	1	-17	10	4	28	-2	.
COc1ccc(S(=O)(=O)N(Cc2ccccc2)Cc2nc(-c3ccccc3)no2)cc1	11*	-31	21*	41*	17	2	2
N#Cc1cc(-c2ccc(Cl)cc2)cnc1Sc1ccc(F)cc1	12*	-20	2	4	.	4	2
CS(=O)(=O)N1CCC(C(=O)Nc2ccccc2)CC1	1	15	-2	-2	3	-5	.
Cc1ccc(-c2nc3cccnc3s2)cc1NS(=O)(=O)c1ccc2c(c1)OCCO2	13*	7	4	3	.	-15	2
CN(C(=S)Nc1ccc(Oc2ccccc2)cc1)c1ccc(O)cc1	14*	3	1	-3	38	1	1
O=C(Nc1nc2ccc(Oc3ccccc3)cc2s1)c1cc([N+](=O)[O-])ccc1N1CCOCC1	3	-13	0	0	.	-4	.
CC(C)CSc1nc(N2CCOCC2)c2c(c1C#N)CC(C)(C)SC2	22*	-7	3	0	-64	-5	3
CC(=O)Nc1ccc(S(=O)(=O)N2CCN(c3cc(C)nc4ccccc34)CC2)cc1	1	3	-1	6	21	14	.
COc1cc(/C=N/NC(N)=S)ccc1OCC(=O)Nc1ccc(C)c(C)c1	4	-6	-3	-2	50	-9	.
